Data as given in ChEMBL document CHEMBL1127799, “Derivatives of a novel cyclopeptolide. 1. Synthesis, antifungal activity, and structure-activity relationships” (1994).
Converted amounts (≈) assume the structure as drawn.

Experiments:
Assay type in all cases: functional
[1] = tested on: Meyerozyma guilliermondii; assay: Tested for minimum inhibitory concentration against Candida guilliermondii 80 (C.g) at pH of 4.5.
Summary of the method: (§1)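 Broth microdilution in malt extract broth, initial pH 4.5 or 6.5, with 1×10^3 CFU per 0.2 mL well of thawed stored cultures. Compound stocks were made in 5% DMSO/0.2% Tween 80 and diluted to final 0.05–100 μg/mL. Plates were incubated 48 h at 30 °C and read macroscopically. MIC was the lowest concentration with no detectable growth. Vehicle-only wells served as controls.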

[2] = tested on: Candida albicans; assay: Tested for minimum subinhibitory concentration against Candida albicans 88 (Candida albicans) at pH 6.5.
Summary of the method: (§2)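 Malt extract broth microdilution, initial pH 6.5, inoculum 1×10^3 CFU per 0.2 mL well. Compound diluted from 0.08% stock (5% DMSO/0.2% Tween 80) to final 0.05–100 μg/mL. Macroscopic reading after 48 h, 30 °C. MSIC = lowest concentration giving visible growth inhibition in at least two of three triplicates. Vehicle-only negative controls.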

[3] = tested on: Candida albicans; assay: Tested for minimum subinhibitory concentration against Candida albicans 88 (Candida albicans) at pH 4.5.
Summary of the method: (§3)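 Malt extract broth microdilution at initial pH 4.5, 1×10^3 CFU/0.2 mL well, final compound 0.05–100 μg/mL diluted from DMSO/Tween 80 stocks. Incubation was 48 h at 30 °C with macroscopic reading. MSIC was the lowest concentration causing visible growth inhibition in at least two of three triplicates.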

[4] = tested on: Candida albicans; assay: Tested for minimum inhibitory concentration against Candida albicans 88 (Candida albicans) at pH 6.5.
Summary of the method: (§4)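 Broth microdilution in malt extract broth, initial pH 6.5, 1×10^3 CFU per 0.2 mL well, from liquid-nitrogen-stored Sabouraud cultures. Compound from 0.08% stock in 5% DMSO/0.2% Tween 80, final 0.05–100 μg/mL. Visual reading after 48 h at 30 °C. MIC = lowest concentration with no detectable growth. Vehicle-only negative controls.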

[5] = tested on: Candida albicans; assay: Tested for minimum inhibitory concentration against Candida albicans 4 (Candida albicans) at pH 6.5.; summary of the method: as §4
[6] = tested on: Candida albicans; assay: Tested for minimum subinhibitory concentration against Candida albicans 3 (Candida albicans) at pH 4.5.; summary of the method: as §3
[7] = tested on: Pichia kudriavzevii; assay: Tested for minimum subinhibitory concentration against Candida krusei 132 (C.k) at pH 6.5.; summary of the method: as §2
[8] = organism: Rattus norvegicus; assay: Tested for efficacy of compound in experimental vaginal candidosis (rat) after oral treatment at dosage of 2x 300 mg kg e-1
Summary of the method: (§5)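 Hormonally conditioned female Wistar rats (~150 g), 10 per group, given intravaginal C. albicans no. 124, 3.5×10^4 CFU in 50 μL Sabouraud's glucose broth. Oral dosing twice, 2 h before and 18 h after infection. Vaginal swabs plated on Sabouraud's glucose agar with streptomycin (0.1 mg/mL), 48 h at 37 °C. Cured when C. albicans not reisolated.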

[9] = tested on: Candida albicans; assay: Tested for minimum subinhibitory concentration against Candida albicans 4 (Candida albicans) at pH 6.5.; summary of the method: as §2
[10] = tested on: Meyerozyma guilliermondii; assay: Tested for minimum subinhibitory concentration against Candida guilliermondii 80 (C.g) at pH 4.5.; summary of the method: as §3
[11] = organism: Mus musculus; assay: Tested for efficacy of compound in experimental systemic candidosis (mouse) after oral treatment at dosage of 8 *200 mg kg e-1
Summary of the method: (§6)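 Systemic candidiasis: female NMRI mice (18–20 g), 10 per group, infected by intravenous injection of 10⁶ CFU C. albicans no. 124 via lateral tail vein. Oral dosing twice daily on 4 consecutive days, starting 2 h before inoculation. Efficacy taken as survival rate up to day 9 after infection.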

[12] = tested on: Candida albicans; assay: Tested for minimum subinhibitory concentration against Candida albicans 90 (Candida albicans) at pH 4.5.; summary of the method: as §3
[13] = organism: Rattus norvegicus; assay: Tested for efficacy of compound in experimental vaginal candidosis (rat) after oral treatment at dosage of 2x 150 mg kg e-1; summary of the method: as §5
[14] = tested on: Candida albicans; assay: Tested for minimum inhibitory concentration against Candida albicans 9 (Candida albicans) at pH 4.5.; summary of the method: as §1
[15] = tested on: Candida albicans; assay: Tested for minimum inhibitory concentration against Candida albicans 4 (Candida albicans) at pH 4.5.; summary of the method: as §1
[16] = tested on: Candida albicans; assay: Tested for minimum subinhibitory concentration against Candida albicans 26 (Candida albicans) at pH 6.5.; summary of the method: as §2
[17] = tested on: Mus musculus; assay: Tested for efficacy of compound in experimental systemic candidosis (mouse) after intraperitoneal treatment at dosage of 8 *50 mg kg e-1
Summary of the method: (§7)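 Mice (female NMRI, 18–20 g; 10 per group) infected by tail-vein injection of 10⁶ CFU C. albicans no. 124. Compound was given intraperitoneally twice daily on 4 consecutive days, starting 2 h before inoculation. Efficacy was scored as survival rate up to day 9 after infection.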

[18] = tested on: Candida tropicalis; assay: Tested for minimum inhibitory concentration against Candida tropicalis 43 (C.t) at pH of 6.5.; summary of the method: as §1
[19] = tested on: Candida albicans; assay: Tested for minimum inhibitory concentration against Candida albicans 124 (Candida albicans) at pH of 6.5.; summary of the method: as §1
[20] = tested on: Candida albicans; assay: Tested for minimum inhibitory concentration against Candida albicans 124 (Candida albicans) at pH 4.5.; summary of the method: as §1
[21] = tested on: Meyerozyma guilliermondii; assay: Tested for minimum inhibitory concentration against Candida guilliermondii 80 (C.g) at pH 4.5.; summary of the method: as §1
[22] = tested on: Mus musculus; assay: Tested for efficacy of compound in experimental vaginal candidosis (mouse) after intraperitoneal treatment at dosage of 4 x100 mg kg e-1
Summary of the method: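 Female NMRI mice (18–20 g; 10 per group) were hormonally conditioned and infected intravaginally with 3.5×10^4 CFU C. albicans no. 124 in 50 μL Sabouraud's glucose broth. Four doses were given by gavage or ip, at 2 h before and 2, 18 and 24 h after infection. One day after the last dose, vaginal swabs were plated on Sabouraud agar with streptomycin (0.1 mg/mL) for 48 h at 37 °C. Failed reisolation counted as cure.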

[23] = tested on: Rattus norvegicus; assay: Tested for efficacy of compound in experimental vaginal candidosis (rat) after intraperitoneal treatment at dosage of 2x 100 mg kg e-1
Summary of the method: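 Female Wistar rats (~150 g; 10 per group) were hormonally conditioned and infected intravaginally with 3.5×10^4 CFU C. albicans no. 124 in 50 μL broth. Intraperitoneal dosing was given twice, 2 h before and 18 h after infection. Swabs taken one day after the last dose were plated on streptomycin Sabouraud agar (48 h, 37 °C). Cure meant failed reisolation.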

[24] = tested on: Pichia kudriavzevii; assay: Tested for minimum subinhibitory concentration against Candida krusei 132 (C.k) at pH 4.5.; summary of the method: as §3
[25] = tested on: Mus musculus; assay: Tested for efficacy of compound in experimental systemic candidosis (mouse) after intraperitoneal treatment at dosage of 8 *25 mg kg e-1; summary of the method: as §7
[26] = organism: Rattus norvegicus; assay: Tested for efficacy of compound in experimental vaginal candidosis (rat) after tropical treatment at dosage of 9x 0.1% drug concentration
Summary of the method: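 Female Wistar rats (~150 g, hormonally conditioned, 10 per group) infected intravaginally with 3.5×10^4 CFU C. albicans no. 124 in 50 μL broth. Intravaginal gel, 0.2 mL, from 2 h post-inoculation, twice daily for 4 days (nine applications). Swabs plated one day after last treatment on Sabouraud's glucose agar with streptomycin, 48 h at 37 °C. Cure = no reisolation.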

[27] = organism: Mus musculus; assay: Tested for efficacy of compound in experimental systemic candidosis (mouse) after oral treatment at dosage of 8 *100 mg kg e-1; summary of the method: as §6
[28] = tested on: Candida albicans; assay: Tested for minimum subinhibitory concentration against Candida albicans 4 (Candida albicans) at pH 4.5.; summary of the method: as §3

- MIC [1]: 6.25 µg/mL (≈ 5.55 µM)
- MIC [4]: 100 µg/mL (≈ 88.8 µM)
- MIC [5]: 100 µg/mL (≈ 88.8 µM)
- MIC [14]: 12.5 µg/mL (≈ 11.1 µM)
- MIC [15]: 6.25 µg/mL (≈ 5.55 µM)
- MIC [18]: 100 µg/mL (≈ 88.8 µM)
- MIC [19]: 50 µg/mL (≈ 44.4 µM)
- MIC [20]: 1.56 µg/mL (≈ 1.38 µM)
- MIC [21]: 6.25 µg/mL (≈ 5.55 µM)
Structure (SMILES): CC[C@@H](C)[C@H]1C(=O)NCC(=O)N(C)[C@@H](C(C)C)C(=O)N[C@@H](Cc2ccc(OC)cc2)C(=O)O[C@H](C)C(=O)N2CCCC[C@H]2C(=O)N(C)[C@@H](C(C)C)C(=O)N[C@@H](C(C)C)C(=O)N(C)[C@@H](CC(=O)O)C(=O)N(C)[C@@H]([C@@H](C)CC)C(=O)N1C
- MSIC [2]: 3.12 µg/mL
- MSIC [3]: 0.78 µg/mL
- MSIC [6]: 0.78 µg/mL
- MSIC [7]: 3.12 µg/mL
- Efficacy [8]: 56%
- MSIC [9]: 12.5 µg/mL
- MSIC [10]: 0.8 µg/mL
- Efficacy [11]: 90%
- MSIC [12]: 0.78 µg/mL
- Efficacy [13]: 0%
- MSIC [16]: 6.25 µg/mL
- Efficacy [17]: 20%
- Efficacy [22]: 14%
- Efficacy [23]: 76%
- MSIC [24]: 1.56 µg/mL
- Efficacy [25]: 20%
- Efficacy [26]: 78%
- Efficacy [27]: 40%
- MSIC [28]: 0.78 µg/mL
